Assay outcomes as filed in PubChem.
The list is not random: actives were taken first. Their share in the collection is about 1.4%.
CAL PDZ FP-1: blocks peptide binding to human CAL PDZ domain. Q9HD26. purified CAL PDZ, TMR-peptide fluorescence polarization, 1 h. inhibition, % at 20 µM. actives 0.02% (n = 330,000). AID 504414;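 active = highest replicate inhibition of at least 40%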
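System: tagged CAL PDZ domain. Schedule: 1 h room-temperature incubation prior to read. Signal: fluorescence polarization (mP). Measure: percent inhibition from loss of millipolarization.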
Dyrk1A ADPGlo: Dyrk1A (rat) kinase inhibition; Q63470; ADP-Glo luminescence, NFATc1 peptide; inhibition, % at 12.5 µM; actives 0.43% (n = 310,000); in the data active = inhibition above about 50%
PvdQ acylase: P. aeruginosa PvdQ acylase inhibition. purified PvdQ acylase, fluorescence plate reader. inhibition, % at 10 µM. actives 0.063% (n = 340,000). AID 488965; in the data active = inhibition above about 30%, passing the limit was not always enough
CAL PDZ FP-2: inhibitors of human CAL PDZ peptide binding; purified CAL PDZ, TMR-peptide fluorescence polarization, 1 h; inhibition, % at 24.9 µM; actives 0.92% (n = 300,000);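 active = mean inhibition of at least 30% with at least half of replicates also reaching 30%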
CDK5 inh: CDK5/p35 (human) kinase inhibition. actives 0.01% (n = 330,000). inhibition, % at 10 µM. Recombinant CDK5/p35, ADP-Glo luminescence, 60 min;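 active = highest replicate inhibition of at least 50% and at least 75% of replicates reaching 50%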
Target sequence (Q00535 whole entry, looked up): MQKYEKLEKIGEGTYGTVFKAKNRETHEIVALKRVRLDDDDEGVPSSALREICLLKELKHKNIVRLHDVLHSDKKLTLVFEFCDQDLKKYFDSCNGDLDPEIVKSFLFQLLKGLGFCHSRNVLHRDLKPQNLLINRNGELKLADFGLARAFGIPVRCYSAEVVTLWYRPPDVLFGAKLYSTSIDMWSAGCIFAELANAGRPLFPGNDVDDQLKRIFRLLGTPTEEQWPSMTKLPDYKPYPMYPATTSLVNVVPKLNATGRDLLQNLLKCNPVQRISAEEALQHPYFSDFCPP
Target sequence (Q15078 whole entry, looked up): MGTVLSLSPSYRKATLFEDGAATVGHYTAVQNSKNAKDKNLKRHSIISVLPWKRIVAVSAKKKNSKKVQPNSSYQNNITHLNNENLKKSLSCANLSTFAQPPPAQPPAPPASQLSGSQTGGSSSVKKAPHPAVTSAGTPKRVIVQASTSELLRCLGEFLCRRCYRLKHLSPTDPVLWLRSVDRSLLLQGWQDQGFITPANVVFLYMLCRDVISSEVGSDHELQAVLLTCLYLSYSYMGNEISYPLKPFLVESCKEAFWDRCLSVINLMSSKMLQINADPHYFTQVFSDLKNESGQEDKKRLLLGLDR
TbMetRS inhib: Trypanosoma brucei MetRS inhibition; inhibition, % at 11.9 µM; purified T. brucei MetRS, ATP depletion, Kinase-Glo luminescence; actives 0.4% (n = 360,000);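 active = inhibition above a per-plate cutoff of the control wells' mean inhibition plus 3 SD, cut at about 5.5% in these data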
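Test system – parasite MetRS enzyme · Reagent – substrates ATP, L-methionine and bulk Escherichia coli tRNA · Doses – 11.9 µM compound single dose, 0.9% DMSO · Times – 15 min enzyme-compound preincubation, 2 h reaction, 10 min detection, 25 °C · Signal – Kinase-Glo luminescence, ATP depletion format · Controls – DMSO-only wells as low control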
Numbers stand for hits; - = inactive; . = not tested or not shown; + = active, no number.

SMILES	CAL PDZ FP-1	Dyrk1A ADPGlo	PvdQ acylase	CAL PDZ FP-2	CDK5 inh	TbMetRS inhib
CCCn1nnc(NC(=O)c2cccc(Cl)c2)n1	.	-	-	-	-	-
CC1C(=O)OC2C1CCC1(C)C3(C)C(=O)C=CC213 (stereo unspecified)	.	.	.	.	.	-
CC(=O)n1nc(-c2ccccc2)nc1NCc1cccs1	-	-	-	72	-	-
COc1cc(CN2CCNC(=O)C2CC(=O)N(C)CCC2CCOCC2)cc(OC)c1 (stereo unspecified)	-	-	-	-	-	-
Cc1ccccc1N(CC(=O)NCCc1ccccc1)C(=O)CCC(=O)Nc1ccccn1	-	-	-	-	-	-
COc1cc(/C=C2\SC(=Nc3ccc(Cl)c(C(=O)O)c3)NC2=O)c(Br)c(Br)c1O	-	65.0	-	-	-	-
CC(C)C[C@@H](COCc1cccc(Cl)c1)N1CCN(C(=O)c2ccc(C(F)(F)F)cc2)CCC1=O	.	.	.	.	.	-
CC(=O)Nc1cccc(NS(=O)(=O)c2ccc3c(c2)CCC(=O)N3)c1	.	.	.	.	.	-
CCCCNC(=O)C1(C)CCN1C(=O)c1ccc(F)cc1Cl (stereo unspecified)	.	.	.	.	.	-
COC(=O)[C@@]12C[C@@H](CC(=O)N3CCC(c4ccccc4)CC3)C(=O)N(Cc3cccc4ccccc34)C1=CCC(C)(C)C2	.	.	.	.	.	-
O=C(C=Cc1ccco1)c1cc(Cl)ccc1O	-	-	45	-	-	-
COc1ccccc1C#Cc1cnc2c(c1)C(=O)N([C@H](C)CO)C[C@@H](C)[C@@H](CN(C)C(=O)c1ccc3c(c1)OCO3)O2	.	.	.	.	.	-
N#CC1C(=O)NC(c2ccccc2)=CC1c1ccccc1 (stereo unspecified)	-	-	-	110	-	-
COc1cccc(-c2cccc(-c3nc(C(=O)NCCCN4CCOCC4)cc4c3[C@H](CCO)N(S(=O)C(C)(C)C)C4)c2)c1 (stereo partly specified)	.	.	.	.	.	-
COc1ccc(NC2CCCN(C(=O)CCc3ccccc3F)C2)cc1 (stereo unspecified)	-	-	-	78	-	-
Cc1ccc(C(=O)NC(=S)NCC(=O)c2ccccc2)cc1	.	.	-	33	-	-
O=C(Nc1ccncc1)c1cccc(S(=O)(=O)N2CCc3ccccc32)c1	-	-	-	.	-	-
O=S(=O)(c1ccccc1)n1ccc2ccccc21	-	-	-	47	-	-
CC(C)NC(=O)Nc1cccc2c1O[C@H](CN(C)C(=O)NC1CCCCC1)[C@@H](C)CN([C@H](C)CO)C2=O	-	-	-	-	-	-
COc1ccccc1NC(=O)c1cc(S(=O)(=O)N2CCCC2)cn1C	-	-	-	.	-	-
Cc1ccc(S(=O)(=O)N(C)c2ccc(OC(=O)c3cccs3)cc2)cc1C	-	.	-	49	-	-
O=C(Nc1ccccc1Oc1ccsc1C(=O)O)c1ccccc1	-	-	-	39	-	-
CC(C)=C1C(=O)NN(c2cccc(Cl)c2)C1=O	-	-	-	74.1	.	-
O=C(COC(=O)CNC(=O)c1ccccc1Cl)NC1CC1	-	.	-	39	-	-
CN(C)c1c([N+](=O)[O-])cc(N2C(=O)C=CC2=O)cc1[N+](=O)[O-]	-	.	-	37	-	-
SMILES	CAL PDZ FP-1	Dyrk1A ADPGlo	PvdQ acylase	CAL PDZ FP-2	CDK5 inh	TbMetRS inhib
Cc1cc(F)ccc1NC(=O)c1cc(S(=O)(=O)N2CCCC2)cn1C	-	-	-	69	-	-
CCOC(=O)c1sc(-c2ccc(Cl)cc2Cl)nc1O	-	-	-	49	-	-
COc1ccc(S(=O)(=O)N2CCC[C@H]2C(=O)N2CCC[C@H]2C(=O)NCc2ccc(F)cc2F)cc1C	.	.	.	.	.	-
CCC(CO)Nc1ccn2nc(-c3cccs3)cc2n1 (stereo unspecified)	.	.	.	.	.	-
O=C1CC2c3ccccc3C1C1C(=O)N(Cc3ccccc3)C(=O)C21 (stereo unspecified)	-	.	-	35	-	-
CC(=O)c1c(C)[nH]c(C(=O)COC(=O)c2c(-c3ccccc3)noc2C)c1C	-	-	-	64	-	-
O=C(COC(=O)c1ccc(F)cc1F)Nc1ccc2c(c1)OCO2	.	.	.	.	.	-
COc1cccc(S(=O)(=O)NCc2ccc(C(=O)Nc3ccc(C)cc3)cc2)c1	-	-	-	-	-	-
CCCS(=O)(=O)c1nc(S(=O)(=O)c2ccc(C)cc2)c(N2CCC3(CC2)OCCO3)s1	-	-	-	57	-	-
C[C@H](c1ccccc1)N1C[C@H](COCc2ccccc2)Oc2cc(N3CCC[C@H]3C(N)=O)ccc2S1(=O)=O	.	.	.	.	.	-
O=C(O)c1ccc(CNC(=O)c2ccccc2NC(=O)c2cccc([N+](=O)[O-])c2)cc1	-	-	-	-	-	-
